From ChEMBL document CHEMBL5724801, “EUbOPEN Chemogenomics Library - Multiplex” (2024)
Values joined by “and” are separate entries in the source; they are usually repeats but may differ in a detail not shown here. Equal values may be shown once.

Test system: HEK-293T
Assay: Multiplex assay against HEK293T
Type: toxicity, cell-based
Conditions: human
Method in brief: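 Cells stained live at seeding with Hoechst33342, BioTracker Green Microtubule Cytoskeleton Dye, MitoTracker Red and Annexin V Alexa Fluor 680 were imaged on a CQ1 microscope at 37°C and 5% CO2 after compound addition. Their classification by CellPathfinder machine-learning gating ran from Hoechst high-intensity objects versus normal cells, to healthy, pyknosed or fragmented nuclei among normal cells, to mitotic or apoptotic among pyknosed cells. Tubulin, mitochondrial-mass and membrane-permeability phenotypes are per cents of healthy-nucleus cells.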

[1] = 12 h, 1 µM, compound concentration 1 uM
[2] = 12 h, 10 µM, compound concentration 10 uM
[3] = 24 h, 1 µM, compound concentration 1 uM
[4] = 24 h, 10 µM, compound concentration 10 uM
[5] = 48 h, 1 µM, compound concentration 1 uM
[6] = 48 h, 10 µM, compound concentration 10 uM

For `COc1ccc(Cl)cc1[C@]1(F)C(=O)Nc2cc(C(F)(F)F)ccc21` [FLINDOKALNER], the “Population Apoptotic (%)” value [1] was 8.33% and 8.73%, the “Population Fragmented Nuclei (%)” value [1] was 2.3% and 5.16% and the “Population Hoechst High Intensity Objects (%)” value [1] was 0%. For the same compound, the “Population Membrane Permeable-Phenotype (%)” value [1] was 0.56% and 0%, the “Population Mitochondria Different-Phenotype (%)” value [1] was 45.76% and 33.33% and the “Population Mitotic Cells (%)” value [1] was 91.67% and 91.27%. For the same compound, the “Population Normal (%)” value [1] was 100%, the “Population Pyknosed Nuclei (%)” value [1] was 39.47% and 81.29% and the “Total Cell Count” value [1] was 304 and 155. For the same compound, the “Population Apoptotic (%)” value [2] was 11.41% and 18.18%, the “Population Fragmented Nuclei (%)” value [2] was 2.47% and 3.73% and the “Population Hoechst High Intensity Objects (%)” value [2] was 0.54% and 0%. The “Population Membrane Permeable-Phenotype (%)” value [2] was 0.48% and 0%, the “Population Mitochondria Different-Phenotype (%)” value [2] was 38.16% and 26.32% and the “Population Mitotic Cells (%)” value [2] was 88.59% and 81.82%. The “Population Normal (%)” value [2] was 99.46% and 100%, the “Population Pyknosed Nuclei (%)” value [2] was 40.82% and 82.09% and the “Total Cell Count” value [2] was 367 and 134. The “Population Apoptotic (%)” value [3] was 16.18% and 15.32%, the “Population Fragmented Nuclei (%)” value [3] was 1.01% and 6.17% and the “Population Hoechst High Intensity Objects (%)” value [3] was 0%. For the same compound, the “Population Membrane Permeable-Phenotype (%)” value [3] was 3.37% and 0%, the “Population Mitochondria Different-Phenotype (%)” value [3] was 17.98% and 10.71% and the “Population Mitotic Cells (%)” value [3] was 83.82% and 84.68%. For the same compound, the “Population Normal (%)” value [3] was 100%, the “Population Pyknosed Nuclei (%)” value [3] was 27.36% and 76.54% and the “Population Tubulin-Different-Phenotype (%)” value [3] was 11.8% and 10.71%. For the same compound, the “Population Apoptotic (%)” value [4] was 13.79% and 23.64%, the “Population Fragmented Nuclei (%)” value [4] was 2.57% and 5.62% and the “Population Healthy Nuclei (%)” value [4] was 68.77% and 25.62%. The “Population Hoechst High Intensity Objects (%)” value [4] was 0.2% and 0%, the “Population Membrane Permeable-Phenotype (%)” value [4] was 0.86% and 0% and the “Population Mitochondria Different-Phenotype (%)” value [4] was 23.28% and 12.2%. For the same compound, the “Population Mitotic Cells (%)” value [4] was 86.21% and 76.36%, the “Population Normal (%)” value [4] was 99.8% and 100% and the “Population Pyknosed Nuclei (%)” value [4] was 28.66% and 68.75%. The “Population Fragmented Nuclei (%)” value [5] was 2.21% and 2.93%, the “Population Healthy Nuclei (%)” value [5] was 85.07% and 54.63% and the “Population Hoechst High Intensity Objects (%)” value [5] was 0%. The “Population Membrane Permeable-Phenotype (%)” value [5] was 4.29% and 2.68%, the “Population Mitochondria Different-Phenotype (%)” value [5] was 14.16% and 20.54% and the “Population Mitotic Cells (%)” value [5] was 96% and 72.41%. The “Population Normal (%)” value [5] was 100%, the “Population Apoptotic (%)” value [6] was 9.02% and 19.67% and the “Population Fragmented Nuclei (%)” value [6] was 2.19% and 4.66%. The “Population Healthy Nuclei (%)” value [6] was 86.19% and 63.73%, the “Population Hoechst High Intensity Objects (%)” value [6] was 0% and 0.52% and the “Population Membrane Permeable-Phenotype (%)” value [6] was 7.07% and 1.63%. The “Population Mitochondria Different-Phenotype (%)” value [6] was 21.1% and 21.95%, the “Population Mitotic Cells (%)” value [6] was 90.98% and 80.33% and the “Population Normal (%)” value [6] was 100% and 99.48%. For the same compound, the “Population Pyknosed Nuclei (%)” value [6] was 11.62% and 31.61%.

`Cc1ccc(F)cc1C(=O)Nc1ccc(C(=O)N2Cc3cccn3Cc3ccccc32)c(Cl)c1` [LIXIVAPTAN] was tested, and the “Population Apoptotic (%)” value [1] was 36% and 40%, the “Population Fragmented Nuclei (%)” value [1] was 5% and 6% and the “Population Healthy Nuclei (%)” value [1] was 83% and 74%. The “Population Hoechst High Intensity Objects (%)” value [1] was 7% and 5%, the “Population Membrane Permeable-Phenotype (%)” value [1] was 0% and the “Population Mitochondria Different-Phenotype (%)” value [1] was 45% and 57%. The “Population Mitotic Cells (%)” value [1] was 63% and 60%, the “Population Normal (%)” value [1] was 92% and 94% and the “Population Pyknosed Nuclei (%)” value [1] was 10% and 19%. For the same compound, the “Population Tubulin-Different-Phenotype (%)” value [1] was 38% and 32%, the “Total Cell Count” value [1] was 486 and 335 and the “Population Apoptotic (%)” value [2] was 46% and 50%. The “Population Fragmented Nuclei (%)” value [2] was 6%, the “Population Healthy Nuclei (%)” value [2] was 70% and 67% and the “Population Hoechst High Intensity Objects (%)” value [2] was 10% and 6%. The “Population Membrane Permeable-Phenotype (%)” value [2] was 0% and 1%, the “Population Mitochondria Different-Phenotype (%)” value [2] was 75% and 81% and the “Population Mitotic Cells (%)” value [2] was 53% and 50%. The “Population Normal (%)” value [2] was 89% and 93%, the “Population Pyknosed Nuclei (%)” value [2] was 22% and 25% and the “Population Tubulin-Different-Phenotype (%)” value [2] was 78% and 67%. For the same compound, the “Total Cell Count” value [2] was 339 and 357, the “Population Apoptotic (%)” value [3] was 30% and 36% and the “Population Fragmented Nuclei (%)” value [3] was 9% and 10%. The “Population Healthy Nuclei (%)” value [3] was 77% and 76%, the “Population Hoechst High Intensity Objects (%)” value [3] was 5% and 7% and the “Population Membrane Permeable-Phenotype (%)” value [3] was 0%. For the same compound, the “Population Mitochondria Different-Phenotype (%)” value [3] was 30% and 42%, the “Population Mitotic Cells (%)” value [3] was 69% and 63% and the “Population Normal (%)” value [3] was 94% and 92%. For the same compound, the “Population Pyknosed Nuclei (%)” value [3] was 13%, the “Population Tubulin-Different-Phenotype (%)” value [3] was 24% and 22% and the “Total Cell Count” value [3] was 595 and 423. The “Population Apoptotic (%)” value [4] was 37% and 58%, the “Population Fragmented Nuclei (%)” value [4] was 5% and 8% and the “Population Healthy Nuclei (%)” value [4] was 69% and 72%. For the same compound, the “Population Hoechst High Intensity Objects (%)” value [4] was 7% and 6%, the “Population Membrane Permeable-Phenotype (%)” value [4] was 0% and the “Population Mitochondria Different-Phenotype (%)” value [4] was 74% and 78%. The “Population Mitotic Cells (%)” value [4] was 62% and 41%, the “Population Normal (%)” value [4] was 92% and 93% and the “Population Pyknosed Nuclei (%)” value [4] was 24% and 19%. For the same compound, the “Population Tubulin-Different-Phenotype (%)” value [4] was 71% and 69%, the “Total Cell Count” value [4] was 392 and 401 and the “Population Apoptotic (%)” value [5] was 22% and 17%. The “Population Fragmented Nuclei (%)” value [5] was 12%, the “Population Healthy Nuclei (%)” value [5] was 80% and the “Population Hoechst High Intensity Objects (%)” value [5] was 2% and 4%. For the same compound, the “Population Membrane Permeable-Phenotype (%)” value [5] was 0%, the “Population Mitochondria Different-Phenotype (%)” value [5] was 19% and 24% and the “Population Mitotic Cells (%)” value [5] was 77% and 82%. The “Population Normal (%)” value [5] was 97% and 95%, the “Population Pyknosed Nuclei (%)” value [5] was 6% and 7% and the “Population Tubulin-Different-Phenotype (%)” value [5] was 17% and 21%. For the same compound, the “Total Cell Count” value [5] was 995 and 643, the “Population Apoptotic (%)” value [6] was 43% and 46% and the “Population Fragmented Nuclei (%)” value [6] was 9% and 11%. For the same compound, the “Population Healthy Nuclei (%)” value [6] was 74%, the “Population Hoechst High Intensity Objects (%)” value [6] was 7% and 8% and the “Population Membrane Permeable-Phenotype (%)” value [6] was 0%. For the same compound, the “Population Mitochondria Different-Phenotype (%)” value [6] was 72% and 71%, the “Population Mitotic Cells (%)” value [6] was 56% and 53% and the “Population Normal (%)” value [6] was 92% and 91%. The “Population Pyknosed Nuclei (%)” value [6] was 16% and 14%, the “Population Tubulin-Different-Phenotype (%)” value [6] was 69% and 59% and the “Total Cell Count” value [6] was 489 and 437.
